Data: ChEMBL document CHEMBL3797154, “Design and Synthesis of 1-((1,5-Bis(4-chlorophenyl)-2-methyl-1H-pyrrol-3-yl)methyl)-4-methylpiperazine (BM212) and N-Adamantan-2-yl-N'-((E)-3,7-dimethylocta-2,6-dienyl)ethane-1,2-diamine (SQ109) Pyrrole Hybrid Derivatives: Discovery of Potent Antitubercular Agents Effective against …” (J Med Chem, 2016)
≈ marks a conversion by molar mass, not a printed value. Calls of active or inactive are those of the source. The calls are words filed in the database; no cut-off is given here.

Experiments:
[1] = tested on: Mycolicibacterium aurum; assay: Inhibition of multidrug resistance efflux pump in Mycobacterium aurum ATCC 23366 assessed as inhibition of ethidium bromide efflux by measuring relative fluorescence units for ethidium bromide accumulation at 1/4 times MIC incubated for 60 mins by fluorimetric assay
Summary of the method: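 Whole-cell efflux assay: early-log cells (OD600 ~0.8) adjusted to OD600 0.4, washed into PBS; 4-6x10^7 bacteria/mL with 0.4% glucose, 0.5 mg/L ethidium bromide substrate and compound at 1/4x MIC. Fluorescence ex 544/em 590 nm at 37 °C every minute for 60 min; accumulation scored 0-4 by relative fluorescence bands. Verapamil positive, PBS negative control.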

[2] = tested on: Mycolicibacterium smegmatis; assay: Antimycobacterial activity against Mycobacterium smegmatis str. MC2 155 ATCC 700084 assessed as inhibition of mycobacterial growth incubated for 24 hrs by MABA method; type: functional; settings: MC2 155 ATCC 700084, 24 h
[3] = tested on: Mycolicibacterium aurum; assay: Antimycobacterial activity against Mycobacterium aurum ATCC 23366 assessed as inhibition of mycobacterial growth incubated for 4 days; type: functional
Summary of the method: (§1)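 HT-SPOTi agar dilution: two-fold serial dilutions of compound were mixed into Middlebrook 7H10 agar with 0.05% glycerol and 10% OADC, giving a final range of 500–0.5 µg/mL. Each well was spotted with 2x10^3 CFU of early-to-mid-log culture. Plates were incubated at 35 or 37 °C until spots appeared in control wells. Controls were DMSO-only and isoniazid. The MIC was read, in triplicate.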

[4] = tested on: Mycolicibacterium aurum; assay: Antimycobacterial activity against Mycobacterium aurum ATCC 23366 assessed as inhibition of mycobacterial growth at 500 ug/ml incubated for 4 days; type: functional, organism-based; summary of the method: as §1
[5] = tested on: Mycobacterium tuberculosis; assay: Antimycobacterial activity against Mycobacterium tuberculosis mc'2-7000x assessed as inhibition of mycobacterial growth; type: functional
[6] = tested on: Mycobacterium tuberculosis; assay: Antimycobacterial activity against Mycobacterium tuberculosis H37Rv ATTC 27294 assessed as inhibition of mycobacterial growth incubated for 7 days; type: functional
Summary of the method: (§2)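 MIC by HT-SPOTi on Middlebrook 7H10 agar with 0.05% (v/v) glycerol and 10% (v/v) OADC in 96-well format. Compounds dissolved at 50 mg/mL (stock), two-fold serial dilutions, final 500-0.5 µg/mL. Each well spotted with 2 µL early-to-midlog culture (2x10^3 CFU), incubated at 37 °C until distinct spots in control wells. DMSO-only and isoniazid controls; triplicate.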

[7] = Cytotoxic activity against human THP1 cells assessed as reduction in cell viability incubated for 48 hrs by […] based assay; parameters: species or system THP-1; settings: for GI50 at 48 h: THP1 cells; for GI50: thp-1, 48 h
Summary of the method: (§3)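 RAW264.7 or THP-1 cells were grown in RPMI-1640 with 10% FBS and seeded at 10^5 cells/mL. Compound was two-fold serially diluted from a 50 mg/mL stock, with a solvent-control row. Plates were held 48 h at 37 °C in 5% CO2. Wells were washed twice with PBS, with centrifugation between washes for THP-1, then given fresh RPMI plus 0.01% […]. After overnight incubation, fluorescence was read at 560/590 nm and GIC50 derived.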

[8] = Cytotoxic activity against mouse RAW264.7 cells assessed as reduction in cell viability incubated for 48 hrs by […] based assay; summary of the method: as §3
[9] = Selectivity index, ratio of GIC50 for cytotoxicity against mouse RAW264.7 cells to MIC for Mycobacterium tuberculosis H37Rv ATTC 27294; type: toxicity, cell-based; settings: read-out: Selectivity Index
Summary of the method: (§4)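 SI = GIC50 / H37Rv MIC (agar spot assay). GIC50 from cells in RPMI-1640 + 10% FBS, 37 °C, 5% CO2; 10^5 cells/mL added to two-fold compound dilutions from 50 mg/mL stock, solvent control row. 48 h exposure, washes (THP-1 centrifuged), fresh medium plus 0.01% […], overnight; fluorescence ex 560/em 590 nm.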

[10] = Selectivity index, ratio of GIC50 for cytotoxicity against human THP1 cells to MIC for Mycobacterium tuberculosis H37Rv ATTC 27294; type: toxicity, cell-based, THP-1; settings: read-out: Selectivity Index; summary of the method: as §4
[11] = tested on: Mycobacterium tuberculosis; assay: Antimycobacterial activity against Mycobacterium tuberculosis mc'2-7000x assessed as inhibition of mycobacterial growth at 500 ug/ml; type: functional, organism-based
[12] = tested on: Mycobacterium tuberculosis; assay: Antimycobacterial activity against Mycobacterium tuberculosis H37Rv ATTC 27294 assessed as inhibition of mycobacterial growth at 500 ug/ml incubated for 7 days; type: functional, organism-based; summary of the method: as §2
[13] = tested on: Mycobacterium tuberculosis; assay: Antimicrobial activity against Mycobacterium tuberculosis; type: functional

Row | SMILES | Activity [1] [RFU] | MIC [2] [µg/mL] | MIC [3] | growth inhibition (GI) [4] | MIC [5] | MIC ([6]; H37Rv ATTC 27294, 168 h) [µg/mL] | GI50 at 48 h [7] [µg/mL] | GI50 at 48 h [8] [µg/mL] | selectivity ratio [9] | selectivity ratio [10] | growth inhibition (GI) [11] | GI50 [7] | MIC [6] | growth inhibition (GI) [12] | MIC [13] [µM] | MIC ([3]; ATCC 23366, 96 h) [µg/mL]
1 | Cc1cc(CNOCc2ccccc2)c(C)n1-c1ccc(F)cc1 | 4 | > 64 | inactive | inactive | > 64 µg/mL | > 125 | 292 (≈ 900 µM) | 123 (≈ 379 µM) | < 1 | < 2.3 |  |  |  |  |  | 
2 | NNC(=O)c1ccncc1 [ISONIAZID] |  |  |  |  | inactive | 0.24 (≈ 1.75 µM) |  |  |  |  | inactive | Not Active |  |  |  | 
3 | Cc1cc(CNOCc2ccccc2)c(C)n1-c1ccc(Cl)cc1 | 2 | > 64 | inactive | inactive | > 64 µg/mL |  | 67 (≈ 197 µM) | 133 (≈ 390 µM) |  |  |  |  | inactive | inactive |  | 
4 | CC(C)=CCC/C(C)=C/CNCCNC1C2CC3CC(C2)CC1C3 (stereo not drawn) [SQ109] | 2 | 4 (≈ 12.1 µM) |  |  | 2 µg/mL (≈ 6.05 µM) | 0.51 (≈ 1.54 µM) |  |  |  |  |  | Not Active |  |  | 0.5 (≈ 0.165 µg/mL) | 7.8 (≈ 23.6 µM)
5 | Cc1cc(/C=N\OCc2ccccc2)c(C)n1-c1ccc(F)cc1 |  |  |  |  | inactive | 25 (≈ 77.5 µM) |  |  |  |  | inactive |  |  |  |  | 
